# Measured values pooled from the literature.
# Each line is one published result; the experiments were not run side by side.
# Target: Serine/threonine-protein kinase D1 (PRKD1, Homo sapiens, UniProt Q15139)
# One construct used (Q15139 1-912): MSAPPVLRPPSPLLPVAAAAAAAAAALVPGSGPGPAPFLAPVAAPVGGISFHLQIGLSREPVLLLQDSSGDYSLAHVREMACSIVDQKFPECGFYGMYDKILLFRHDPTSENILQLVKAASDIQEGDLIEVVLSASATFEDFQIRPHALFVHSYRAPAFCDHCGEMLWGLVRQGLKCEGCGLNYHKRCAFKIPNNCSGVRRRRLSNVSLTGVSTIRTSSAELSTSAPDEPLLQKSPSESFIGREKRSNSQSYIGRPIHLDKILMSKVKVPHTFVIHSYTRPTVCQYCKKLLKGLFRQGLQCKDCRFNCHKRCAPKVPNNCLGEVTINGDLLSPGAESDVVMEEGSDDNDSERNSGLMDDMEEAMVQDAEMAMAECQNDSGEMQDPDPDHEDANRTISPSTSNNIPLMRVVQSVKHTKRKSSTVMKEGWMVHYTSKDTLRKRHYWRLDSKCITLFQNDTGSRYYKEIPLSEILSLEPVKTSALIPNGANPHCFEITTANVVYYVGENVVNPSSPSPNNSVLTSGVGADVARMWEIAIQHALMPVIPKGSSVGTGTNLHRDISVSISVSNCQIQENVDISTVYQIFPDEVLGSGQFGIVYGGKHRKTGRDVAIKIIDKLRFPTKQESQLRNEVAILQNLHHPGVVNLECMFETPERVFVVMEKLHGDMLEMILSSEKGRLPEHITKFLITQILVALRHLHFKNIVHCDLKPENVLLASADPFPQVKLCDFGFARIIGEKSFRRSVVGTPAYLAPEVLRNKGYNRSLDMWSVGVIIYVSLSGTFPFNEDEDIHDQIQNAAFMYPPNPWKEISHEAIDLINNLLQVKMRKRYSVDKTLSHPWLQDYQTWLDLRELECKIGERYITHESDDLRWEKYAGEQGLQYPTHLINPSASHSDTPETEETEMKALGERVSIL
Compound,observed,action,technique,tested at,measurement,result
Cc1nccc(COC(=O)N2C[C@@H]3[C@@H](CNC(=O)c4ccc5[nH]nnc5c4)[C@@H]3C2)n1,cell-free assay,,competition with immobilised ligand,1 µM,remaining binding,100%
Cc1sc(C(=O)NC2COC2)cc1-n1cc(NC(=O)Nc2c(F)cccc2Cl)cn1,enzyme activity,inhibitor,,10 µM,remaining activity,93.3%
CCCS(=O)(=O)Nc1ccc(F)c(C(=O)c2c[nH]c3ncc(-c4ccc(Cl)cc4)cc23)c1F,enzyme activity,inhibitor,,1 µM,inhibition,< 10%
CNc1cccc2cc(C(=O)Nc3ccc(C(=O)O)cc3)c(=O)[nH]c12,enzyme activity,inhibitor,,10 µM,inhibition,-3.9%
CC(C)(C)c1nc(-c2cccc(NS(=O)(=O)c3c(F)cccc3F)c2F)c(-c2ccnc(N)n2)s1,enzyme activity,inhibitor,radiometric,1 µM,remaining activity,33%
CC(=O)N1CCC(c2ccc(C(=O)NC3=NCCN3)cc2C(F)(F)F)CC1,cell-free assay,,competition with immobilised ligand,1 µM,remaining binding,100%
COc1cc(Cl)c(C(=O)N[C@@H](CN[C@H]2CC[C@@H](N)CC2)Cc2ccc(C#N)cc2)cc1-c1ccc(CN[C@H](C)c2ccc(C)cc2)o1,enzyme activity,inhibitor,,1 µM,remaining activity,99%
Nc1nc(Nc2ccccc2)sc1C(=O)c1c(F)cccc1F,enzyme activity,inhibitor,,10 µM,remaining activity,46%
CNC(=O)c1cc(Oc2ccc(NC(=O)Nc3ccc(Cl)c(C(F)(F)F)c3)cc2)ccn1,enzyme activity,inhibitor,,0.3 µM,inhibition,8%
Cc1cc(NC(=O)c2cccc3cc(-c4cccc5[nH]nc(N)c45)ccc23)ccc1F,enzyme activity,inhibitor,,0.1 µM,activity vs control,76%
CCCCN(CCCC)C(=O)CN1C[C@H](c2cc(OC)c3c(c2)OCO3)[C@@H](C(=O)O)[C@@H]1CC(C)(C)CCC,cell-free assay,,competition with immobilised ligand,1 µM,remaining binding,79.4%
COc1cc2ncnc(Nc3ccc(Oc4ccccc4)cc3C)c2cc1OC,enzyme activity,inhibitor,,1 µM,inhibition,8%
FC(F)c1nc2ccccc2n1-c1nc(N2CCOCC2)nc(N2CCOCC2)n1,enzyme activity,inhibitor,,10 µM,remaining activity,96%
FC(F)(F)Oc1cccc(-c2cnc3ccc(-c4ccncc4)nn23)c1,enzyme activity,inhibitor,radiometric,1 µM,activity vs control,106%
CC(C)CC(=O)N1CCc2nc(-c3ccc(Br)cc3)nc(N(C)Cc3ccccc3)c2C1,cell-free assay,,competition with immobilised ligand,0.1 µM,remaining binding,87%
CCCOc1ccc(OC)c(F)c1C(=O)c1ccc(C(=O)N[C@@H]2CNC[C@H]2NC(=O)c2ccc3[nH]ncc3c2)cc1,enzyme activity,inhibitor,,10 µM,remaining activity,53%
CC(C)c1ccc(NC(=O)c2cccs2)c(-c2nc3ccccc3[nH]c2=O)c1,enzyme activity,inhibitor,,1 µM,activity vs control,97%
Nc1ncnc2occ(-c3ccc(NC(=O)Nc4cc(C(F)(F)F)ccc4F)cc3)c12,cell-free assay,inhibitor,,20 µM,remaining signal,30%
CN([C@@H]1CCc2c(CC(=O)O)c3ccccc3n2C1)S(=O)(=O)c1ccc(F)cc1,cell-free assay,,competition with immobilised ligand,1 µM,remaining binding,100%
Oc1cccc(-c2nc(N3CCOCC3)c3oc4ncccc4c3n2)c1,enzyme activity,inhibitor,,10 µM,remaining activity,120%
COc1cc2ncnc(Nc3ccc(F)c(Cl)c3)c2cc1OCCCN1CCOCC1,cell-free assay,,,0.5 µM,remaining signal,85.4%
O=C(Nc1ccc(Oc2ccc(F)cc2)cc1)N1CCc2ncccc2[C@H]1c1ccc(F)cc1,cell-free assay,,competition with immobilised ligand,1 µM,remaining binding,94%
N#CCCc1ccc2c(c1)-c1[nH]c3ccc([N+](=O)[O-])cc3c1CC(=O)N2,cell-free assay,,,0.5 µM,remaining signal,87.5%
Cc1ccc(C(=O)Nc2ccc(CN3CCN(C)CC3)c(C(F)(F)F)c2)cc1C#Cc1cnc2cccnn12,enzyme activity,inhibitor,,23.5 nM,remaining activity,91%
COc1cccc2c(NCc3ccccc3)nc(-n3c(N)nc4ccccc43)nc12,target engagement in cells,inhibitor,chemoproteomics,20 mM,inhibition,-20.7%
O=c1nc(-c2ccccn2)sc2ccccc12,binding,,competition with immobilised ligand,1 µM,remaining binding,100%
CCN(CC)CCNC(=O)c1c(C)[nH]c(/C=C2\C(=O)Nc3ccc(F)cc32)c1C,cell-free assay,,,0.5 µM,remaining signal,20%
Cc1ccc(Nc2nccc(N(C)c3ccc4c(C)n(C)nc4c3)n2)cc1S(N)(=O)=O,enzyme activity,inhibitor,,0.3 µM,inhibition,9%
c1ccc(CNc2nc(N3CCOc4ccccc43)nc3c2CCCC3)cc1,target engagement in cells,inhibitor,chemoproteomics,20 mM,inhibition,-8.8%
CC/C(=N\NC(=O)NCc1cccc(O)c1)c1ccc(O)c(C)c1O,enzyme activity,inhibitor,,0.1 µM,inhibition,-0.2%
Cn1cnc(Br)c1C1=CN(c2ncnc3[nH]cnc23)CCS1,enzyme activity,inhibitor,radiometric,50 nM,inhibition,21.4%
Cc1c(NC(=O)c2cc(C(N)=O)nc3cc(F)ccc23)c(C(F)(F)F)nn1Cc1ccc(C(C)(C)C)cc1,cell-free assay,,competition with immobilised ligand,1 µM,remaining binding,100%
Cn1cncc1C1=CN(c2ncnc3[nH]cnc23)CCS1,enzyme activity,inhibitor,radiometric,50 nM,inhibition,21.3%
Cc1ccc(NC(=O)c2ccc(C)c(C(F)(F)F)c2)cc1C#Cc1nn(C2CCC(O)CC2)c2ncnc(N)c12 (stereo not shown),cell-free assay,,,10 µM,remaining signal,91%
